According to ChEMBL document CHEMBL3580554, “Design, synthesis, and anticonvulsant activity of new hybrid compounds derived from 2-(2,5-dioxopyrrolidin-1-yl)propanamides and 2-(2,5-dioxopyrrolidin-1-yl)butanamides” (J Med Chem, 2015):

How the values were obtained:
Type in all cases: functional
Mus musculus [1] = assay: Anticonvulsant activity in Swiss mouse assessed as protection against seizures at 300 mg/kg, ip dosed 1 hr before initiation of maximal electroconvulsions by maximal electroshock test
In short: (§1)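 Mice were dosed i.p. at a fixed 300 or 100 mg/kg (6 Hz: 100 mg/kg only). Protection was then scored against MES, sc PTZ or 6 Hz seizures at pretreatment times of 0.25, 0.5, 1 and 2 h. Groups were four mice, scored as number protected / number tested. This also gives the time course and time of peak effect.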

Mus musculus [2] = assay: Anticonvulsant activity in Swiss mouse assessed as protection against seizures at 300 mg/kg, ip dosed 0.25 hrs before initiation of maximal electroconvulsions by maximal electroshock test; in short: as §1
Mus musculus [3] = assay: Anticonvulsant activity in Swiss mouse assessed as protection against seizures at 300 mg/kg, ip dosed 0.5 hrs before initiation of maximal electroconvulsions by maximal electroshock test; in short: as §1
Mus musculus [4] = assay: Anticonvulsant activity in Swiss mouse assessed as protection against seizures at 300 mg/kg, ip dosed 2 hrs before initiation of maximal electroconvulsions by maximal electroshock test; in short: as §1
Mus musculus [5] = assay: Anticonvulsant activity in Swiss mouse assessed as protection against seizures at 100 mg/kg, ip dosed 1 hr before initiation of maximal electroconvulsions by maximal electroshock test; in short: as §1
Mus musculus [6] = assay: Anticonvulsant activity in Swiss mouse assessed as protection against seizures at 100 mg/kg, ip dosed 0.5 hrs before initiation of maximal electroconvulsions by maximal electroshock test; in short: as §1
Mus musculus [7] = assay: Anticonvulsant activity in Swiss mouse assessed as protection against seizures at 100 mg/kg, ip dosed 0.25 hrs before initiation of maximal electroconvulsions by maximal electroshock test; in short: as §1
Mus musculus [8] = assay: Anticonvulsant activity in Swiss mouse assessed as protection against seizures at 100 mg/kg, ip dosed 2 hrs before initiation of maximal electroconvulsions by maximal electroshock test; in short: as §1

| SMILES | Activity (Mus musculus [1]) [%] | Activity (Mus musculus [2]) [%] | Activity (Mus musculus [3]) [%] | Activity (Mus musculus [4]) [%] | Activity (Mus musculus [5]) [%] | Activity (Mus musculus [6]) [%] | Activity (Mus musculus [7]) [%] | Activity (Mus musculus [8]) [%] |
| --- | --- | --- | --- | --- | --- | --- | --- | --- |
| CC(C(=O)N1CCN(c2ccccc2Cl)CC1)N1C(=O)CCC1=O (racemic) | 25 | 0 | 0 | 0 | – | – | – | – |
| CC(C(=O)N1CCN(c2ccc(Cl)cc2)CC1)N1C(=O)CCC1=O (racemic) | 0 | 100 | 100 | 0 | 0 | 25 | 50 | 0 |
| CC(C(=O)N1CCN(c2ccc(C(F)(F)F)cc2)CC1)N1C(=O)CCC1=O (racemic) | 0 | 25 | 25 | 0 | – | – | – | – |
| Cc1cccc(N2CCN(C(=O)C(C)N3C(=O)CCC3=O)CC2)c1 (racemic) | 0 | 100 | 50 | 0 | 0 | 0 | 0 | 0 |
| COc1cccc(N2CCN(C(=O)C(C)N3C(=O)CCC3=O)CC2)c1 (racemic) | 0 | 75 | 50 | 0 | 0 | 0 | 25 | 0 |
| CC(C(=O)N1CCOCC1)N1C(=O)CCC1=O (racemic) | 0 | 0 | 0 | 0 | – | – | – | – |
| CCC(C(=O)N1CCN(c2ccccc2Cl)CC1)N1C(=O)CCC1=O (racemic) | 50 | 50 | 25 | 0 | – | – | – | – |
| CCC(C(=O)N1CCN(c2ccc(Cl)cc2)CC1)N1C(=O)CCC1=O (racemic) | 25 | 0 | 0 | 25 | – | – | – | – |
| CCC(C(=O)N1CCN(c2ccccc2F)CC1)N1C(=O)CCC1=O (racemic) | 50 | 100 | 100 | 0 | 0 | 0 | 0 | 0 |
| CCC(C(=O)N1CCN(c2cccc(F)c2)CC1)N1C(=O)CCC1=O (racemic) | 75 | 75 | 100 | 0 | 0 | 0 | 0 | 0 |
| CCC(C(=O)N1CCN(c2ccc(F)cc2)CC1)N1C(=O)CCC1=O (racemic) | 25 | 0 | 25 | 0 | – | – | – | – |
| CCC(C(=O)N1CCN(c2ccccc2C(F)(F)F)CC1)N1C(=O)CCC1=O (racemic) | 0 | 25 | 25 | 0 | – | – | – | – |
| CCC(C(=O)N1CCN(c2ccc(C(F)(F)F)cc2)CC1)N1C(=O)CCC1=O (racemic) | 0 | 25 | 0 | 0 | – | – | – | – |
| CCC(C(=O)N1CCN(c2cccc(C)c2)CC1)N1C(=O)CCC1=O (racemic) | 75 | 100 | 100 | 0 | 0 | 0 | 50 | 0 |
| CCC(C(=O)N1CCN(c2cccc(OC)c2)CC1)N1C(=O)CCC1=O (racemic) | 0 | 25 | 0 | 0 | – | – | – | – |
| CCC(C(=O)N1CCOCC1)N1C(=O)CCC1=O (racemic) | 0 | 0 | 0 | 0 | – | – | – | – |
